For data set [1], the system named is Mus musculus. Kind of data set: Antiinflammatory activity in Balb/c mouse model of LPS-induced endotoxemia assessed as reduction in serum blood urea nitrogen level at 1 mg/kg, ip pretreated for 1 hr followed by LPS-challenge measured after 12 hrs by ELISA. Format: functional, organism-based. Put shortly: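 In BALB/c mice, 1 mg·kg−1 i.p. was given 1 h before LPS 10 mg·kg−1 i.p. After 12 h, serum AST, ALT and BUN were measured by ELISA. Means ± SEM.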

In data set [2] the test system is BMDC. Put plainly: Inhibition of Escherichia coli K1 infection-induced immune response in C57BL/6 mouse BMDC assessed as reduction in IL-12p70 secretion at 25 uM pretreated for 30 mins followed by Escherichia coli K1 infection for 6 hrs by ELISA. It counts as functional, cell-based. Put shortly:
(§1)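 BMDCs from C57BL/6 mice were given 25 μM compound and E. coli K1, […]. Timing was: compound 30 min before a 6 h infection; cotreatment for 6 h; or compound for 30–120 min with 6 h infection. Supernatant cytokines (TNF-α, IL-6, IL-10, IL-12p70) were measured by ELISA. At least three experiments in triplicate.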

Data set [3] concerns BMDC. Kind of data set: Inhibition of LPS-induced immune response in C57BL/6 mouse BMDC assessed as reduction in IL-6 secretion up to 25 uM pretreated for 30 mins followed by LPS-challenge measured after 6 hrs by ELISA. Format: functional, cell-based. Put shortly: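 Mouse BMDCs (female C57BL/6 bone marrow, GM-CSF-derived, ≥90% CD11c+ on day 7) pretreated 30 min with graded compound concentrations, then stimulated with LPS 50 ng/mL for 6 h. Supernatant TNF-α, IL-6, IL-10 and IL-12p70 quantified by sandwich ELISA. Mean ± SEM vs LPS-only cells; experiments repeated at least three times.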

The subject of data set [4] is BMDC. Put plainly: Inhibition of Escherichia coli DH5alpha infection-induced immune response in C57BL/6 mouse BMDC assessed as increase in IL10 secretion at 25 uM pretreated for 60 to 120 mins followed by Escherichia coli DH5alpha infection for 6 hrs by ELISA. It counts as functional, cell-based. Put shortly:
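C57BL/6 BMDCs received 25 μM compound and E. coli DH5α, 3 × 10^6 CFU·mL−1. Schedules were: compound 30 min before a 6 h infection; co-addition for 6 h; or compound for 30, 60, 90 or 120 min plus 6 h infection. Supernatant TNF-α, IL-6, IL-10 and IL-12p70 were measured by ELISA. At least three experiments in triplicate.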

Data set [5] concerns BMDC. Kind of data set: Inhibition of LPS-induced immune response in C57BL/6 mouse BMDC assessed as reduction in IL-12p70 secretion at 25 uM treated 6 hrs post LPS-challenge measured after 30 mins by ELISA. Format: functional, cell-based. Put shortly:
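Bone marrow DCs from 6-week-old female C57BL/6 mice, RBC-lysed, cultured in RPMI-1640/10% FBS with 10 ng/mL rmGM-CSF, 37 °C, 5% CO2. Cells given LPS 50 ng/mL for 6 h, then 25 μM compound added for 30, 60, 90 or 120 min. Supernatant TNF-α, IL-6, IL-10, IL-12p70 measured by sandwich ELISA. Mean ± SEM, compared with LPS-only DCs.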

Data set [6] concerns Mus musculus. Put plainly: Antiseptic activity in Balb/c mouse model of Escherichia coli K1 infection-induced sepsis assessed as reduction in serum TNFalpha level at 1 mg/kg, ip pretreated for 1 hr followed by Escherichia coli K1 infection measured after 2 hrs by ELISA. Format: functional, organism-based. Put shortly: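 BALB/c mice received 1 mg·kg−1 i.p. 1 h before i.p. E. coli K1 RS218, 1 × 10^6 CFU per mouse. Serum was collected at 2 h, and TNF-α, IL-6 and IL-10 were quantified by sandwich ELISA. Means ± SEM.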

Data set [7] concerns Mus musculus. Kind of data set: Antiinflammatory activity in Balb/c mouse model of LPS-induced endotoxemia assessed as increase in IL10 producing dendritic cells in splenocyte at 1 mg/kg, ip pretreated for 1 hr followed by LPS-challenge measured after 12 hrs by flow cytometric analysis. It counts as functional, organism-based.
In data set [8] the test system is BMDC. Kind of data set: Inhibition of Escherichia coli K1 infection-induced immune response in C57BL/6 mouse BMDC assessed as reduction in TNFalpha secretion at 25 uM pretreated for 30 mins followed by Escherichia coli K1 infection for 6 hrs by ELISA. It counts as functional, cell-based. Put shortly: as §1
Data set [9] has as its system Mus musculus. Kind of data set: Antiinflammatory activity in Balb/c mouse model of LPS-induced endotoxemia assessed as increase in survival rate at 1 mg/kg, ip pretreated for 1 hr followed by LPS-challenge measured over 72 hrs relative to control. Format: functional. Put shortly:
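Female-unspecified BALB/c mice given compound i.p. 1 h before i.p. LPS (20 mg·kg−1); survival followed over 72 h.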

Data set [10] concerns BMDC. Kind of data set: Cytotoxicity against C57BL/6 mouse BMDC assessed as effect on cell viability up to 100 uM after 24 hrs by luminescence assay. Format: cell-based. Put shortly:
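BMDCs came from C57BL/6 marrow cultured 7 days with 10 ng·mL−1 GM-CSF. Cells at 1 × 10^4 per well were incubated 24 h with 6.25–200 μM compound, with DMSO and H2O2 controls. Viability was read as ATP by luminescence. Means ± SEM.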

Active and inactive are the calls of the source. The rule behind the calls is not given here.

For the molecule `COc1ccc(-c2oc3cc(O)cc(O)c3c(=O)c2O)cc1O` [TAMARIXETIN], the result in the data set on Mus musculus [1], in the data set with Mus musculus [6] and in the data set on Mus musculus [7] was Active. For the same molecule, the inhibition result in the data set on BMDC [2], in the data set with BMDC [3], in the data set with BMDC [5] and in the data set on BMDC [8] was “Active” throughout. Also, in the data set on BMDC [4], the inhibition entry is “inactive”. Also, the Activity was 80% in the data set with Mus musculus [9] and “Non-Toxic” with BMDC [10].

The record behind these values is ChEMBL document CHEMBL4145607, “Tamarixetin Exhibits Anti-inflammatory Activity and Prevents Bacterial Sepsis by Increasing IL-10 Production” (J Nat Prod, 2018).
